How the values were obtained:
Caco-2 [1] = test: Induction of human ApoA-1 gene expression in human Caco-2 cells co-transfected with luc-beta-galactosidase after 48 hrs assessed as luciferase activity by luminometer relative to control; assay type: functional
Method in brief: (§1)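 Caco-2 cells stably carrying an ApoA-I promoter–luciferase reporter (co-transfected with pRSV-β-galactosidase as transfection control; selected in MEM with 20% calf serum and 0.5 mg/mL G418). Cells seeded, 24 h at 37 °C in 5% CO2, then starved 24 h in 0.5% FBS selection medium. Compounds added at 15 µM in 0.01% DMSO for 48 h. Cells lysed, luciferase read by luminometer and normalized to Bradford protein. Fold induction is taken against untreated cells and against resveratrol, which is run in each experiment.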

Caco-2 [2] = test: Induction of human ApoA-1 gene expression in human Caco-2 cells co-transfected with luc-beta-galactosidase after 48 hrs assessed as luciferase activity by luminometer relative to resveratrol; assay type: functional; method in brief: as §1
Caco-2 [3] = test: Cytotoxicity against human Caco-2 cells; assay type: cell-based
Caco-2 [4] = test: Induction of human ApoA-1 gene expression in human Caco-2 cells co-transfected with luc-beta-galactosidase at 15 uM after 48 hrs assessed as luciferase activity by luminometer relative to control; assay type: functional; method in brief: as §1

| Structure (SMILES) | fold change (FC) (Caco-2 [1]) | fold change (FC) (Caco-2 [2]) | Activity (Caco-2 [3]) | fold change (FC) (Caco-2 [4]) |
| --- | --- | --- | --- | --- |
| O=S(=O)(Nc1ccc(O)cc1)c1ccc(O)cc1 | 1.3 | 0.4 |  |  |
| Oc1ccc(-c2nnc(-c3cccc(O)c3)o2)cc1 | 3.7 | 0.9 | Non-toxic |  |
| Oc1cccc(-c2nnc(-c3ccccc3)o2)c1 | 2.2 | 0.6 | Non-toxic |  |
| OCc1cccc(-c2nnc(-c3ccc(O)cc3)o2)c1 | 1.4 | 0.5 | Non-toxic |  |
| CC(=O)Nc1cc(O)ccc1/C=C/c1ccc(O)cc1 | 0.9 | 0.3 |  |  |
| CS(=O)(=O)c1cc(O)ccc1/C=C/c1ccc(O)cc1 | 2 | 0.7 |  |  |
| O=[N+]([O-])c1cc(O)ccc1/C=C/c1ccc(O)cc1 | 9.4 | 2.8 |  |  |
| COc1cc(O)ccc1/C=C/c1ccc(O)cc1 | 12.5 | 4.6 |  |  |
| OCc1cc(O)ccc1/C=C/c1ccc(O)cc1 | 2 | 0.5 |  |  |
| CN(C)C(=O)c1cc(O)ccc1/C=C/c1ccc(O)cc1 | 1.1 | 0.2 |  |  |
| Nc1cc(O)ccc1/C=C/c1ccc(O)cc1 | 3.2 | 0.9 |  |  |
| CCOC(=O)c1cc(/C=C/c2ccc(O)cc2)ccc1O | 1.1 | 0.4 |  |  |
| NC(=O)c1cc(/C=C/c2ccc(O)cc2)ccc1O | 2.7 | 0.7 |  |  |
| O=C(Nc1ccccc1)c1ccc(O)cc1 | 1.7 | 0.5 |  |  |
| O=C(O)c1cc(/C=C/c2ccc(O)cc2)ccc1O | 1.2 | 0.4 |  |  |
| Oc1ccc(/C=C/c2ccc(O)nc2)cc1 | 1.1 | 0.4 |  |  |
| Oc1ccc(-c2nnc(-c3ccccc3)o2)cc1 | 1.9 | 0.5 | Non-toxic |  |
| Oc1ccc(/N=N/c2ccc(O)cc2)cc1 | 3.4 | 1.3 |  |  |
| O=C(Nc1ccc(O)cc1)c1ccccc1 | 1.7 | 0.6 |  |  |
| O=C(Nc1ccc(O)cc1)c1ccc(O)cc1 | 1.9 | 0.7 |  |  |
| Oc1ccc(CCc2ccc(O)cc2)cc1 | 3.9 | 1 |  |  |
| Oc1ccc(/C=C/c2cc(O)cc(O)c2)cc1 [RESVERATROL] |  |  |  | 2.6 |
| Oc1ccc(/C=C/c2ccc(O)cc2)cc1 [TRANS-4,4'-DIHYDROXYSTILBENE] | 5.1 | 1.6 |  |  |

— ChEMBL document CHEMBL1157841, “Stilbene analogs as inducers of apolipoprotein-I transcription” (Eur J Med Chem, 2010)
